Source: ChEMBL document CHEMBL5058577, “EUbOPEN Chemogenomics Library 2 (Multiplex)” (2022)

Tested on: U2OS
Assay: Multiplex assay against U2OS
Assay type: toxicity, cell-based
Settings: human
Method in brief: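 At seeding, live cells were stained with Hoechst33342, BioTracker Green Microtubule Cytoskeleton Dye, MitoTracker Red and Annexin V Alexa Fluor 680. After compound addition they were imaged on a CQ1 microscope at 37°C and 5% CO2, and CellPathfinder machine-learning gating sorted them into Hoechst high-intensity objects or normal cells, with normal cells further split into healthy, pyknosed or fragmented nuclei and pyknosed cells into mitotic or apoptotic. Tubulin, mitochondrial-mass and membrane-permeability phenotypes are given as per cents of cells with healthy nuclei.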

[1] = 12 h, 1 µM, compound concentration 1 uM, replicate 1
[2] = 12 h, 1 µM, compound concentration 1 uM, replicate 2
[3] = 12 h, 10 µM, compound concentration 10 uM, replicate 1
[4] = 12 h, 10 µM, compound concentration 10 uM, replicate 2
[5] = 24 h, 1 µM, compound concentration 1 uM, replicate 1
[6] = 24 h, 1 µM, compound concentration 1 uM, replicate 2
[7] = 24 h, 10 µM, compound concentration 10 uM, replicate 1
[8] = 24 h, 10 µM, compound concentration 10 uM, replicate 2
[9] = 48 h, 1 µM, compound concentration 1 uM, replicate 1
[10] = 48 h, 1 µM, compound concentration 1 uM, replicate 2
[11] = 48 h, 10 µM, compound concentration 10 uM, replicate 1
[12] = 48 h, 10 µM, compound concentration 10 uM, replicate 2

CN(C)C(=O)Cn1cc(-c2ccc(-c3nnc4ccccn34)cc2)cn1
Population Apoptotic (%) [1]: 90% | Population Fragmented Nuclei (%) [1]: 25% | Population Healthy Nuclei (%) [1]: 66% | Population Hoechst High Intensity Objects (%) [1]: 1% | Population Membrane Permeable-Phenotype (%) [1]: 6% | Population Mitochondria Different-Phenotype (%) [1]: 1% | Population Mitotic Cells (%) [1]: 9% | Population Normal (%) [1]: 98% | Population Pyknosed Nuclei (%) [1]: 8% | Population Tubulin-Different-Phenotype (%) [1]: 3% | Total Cell Count [1]: 251 | Population Fragmented Nuclei (%) [2]: 22% | Population Healthy Nuclei (%) [2]: 68% | Population Hoechst High Intensity Objects (%) [2]: 0% | Population Membrane Permeable-Phenotype (%) [2]: 3% | Population Mitochondria Different-Phenotype (%) [2]: 6% | Population Normal (%) [2]: 99% | Population Pyknosed Nuclei (%) [2]: 9% | Population Tubulin-Different-Phenotype (%) [2]: 4% | Total Cell Count [2]: 123 | Population Apoptotic (%) [3]: 95% | Population Fragmented Nuclei (%) [3]: 26% | Population Healthy Nuclei (%) [3]: 65% | Population Hoechst High Intensity Objects (%) [3]: 1% | Population Membrane Permeable-Phenotype (%) [3]: 4% | Population Mitochondria Different-Phenotype (%) [3]: 1% | Population Mitotic Cells (%) [3]: 4% | Population Normal (%) [3]: 98% | Population Pyknosed Nuclei (%) [3]: 7% | Population Tubulin-Different-Phenotype (%) [3]: 3% | Total Cell Count [3]: 298 | Population Apoptotic (%) [4]: 90% | Population Fragmented Nuclei (%) [4]: 11% | Population Healthy Nuclei (%) [4]: 81% | Population Mitochondria Different-Phenotype (%) [4]: 0% | Population Mitotic Cells (%) [4]: 10% | Total Cell Count [4]: 140 | Population Apoptotic (%) [5]: 94% | Population Fragmented Nuclei (%) [5]: 22% | Population Healthy Nuclei (%) [5]: 71% | Population Hoechst High Intensity Objects (%) [5]: 0% | Population Membrane Permeable-Phenotype (%) [5]: 4% | Population Mitochondria Different-Phenotype (%) [5]: 2% | Population Mitotic Cells (%) [5]: 5% | Population Normal (%) [5]: 99% | Population Pyknosed Nuclei (%) [5]: 5% | Population Tubulin-Different-Phenotype (%) [5]: 1% | Total Cell Count [5]: 315 | Population Apoptotic (%) [6]: 100% | Population Fragmented Nuclei (%) [6]: 17% | Population Healthy Nuclei (%) [6]: 74% | Population Membrane Permeable-Phenotype (%) [6]: 7% | Population Mitochondria Different-Phenotype (%) [6]: 7% | Population Mitotic Cells (%) [6]: 0% | Population Normal (%) [6]: 100% | Population Pyknosed Nuclei (%) [6]: 8% | Population Tubulin-Different-Phenotype (%) [6]: 4% | Total Cell Count [6]: 131 | Population Apoptotic (%) [7]: 86% | Population Fragmented Nuclei (%) [7]: 22% | Population Healthy Nuclei (%) [7]: 66% | Population Hoechst High Intensity Objects (%) [7]: 2% | Population Membrane Permeable-Phenotype (%) [7]: 4% | Population Mitochondria Different-Phenotype (%) [7]: 1% | Population Mitotic Cells (%) [7]: 13% | Population Normal (%) [7]: 97% | Population Pyknosed Nuclei (%) [7]: 11% | Population Tubulin-Different-Phenotype (%) [7]: 2% | Total Cell Count [7]: 333 | Population Apoptotic (%) [8]: 87% | Population Fragmented Nuclei (%) [8]: 10% | Population Healthy Nuclei (%) [8]: 85% | Population Hoechst High Intensity Objects (%) [8]: 1% | Population Membrane Permeable-Phenotype (%) [8]: 7% | Population Mitotic Cells (%) [8]: 12% | Population Normal (%) [8]: 98% | Population Pyknosed Nuclei (%) [8]: 4% | Population Tubulin-Different-Phenotype (%) [8]: 3% | Total Cell Count [8]: 180 | Population Apoptotic (%) [9]: 87% | Population Fragmented Nuclei (%) [9]: 16% | Population Healthy Nuclei (%) [9]: 75% | Population Hoechst High Intensity Objects (%) [9]: 2% | Population Membrane Permeable-Phenotype (%) [9]: 4% | Population Mitochondria Different-Phenotype (%) [9]: 2% | Population Mitotic Cells (%) [9]: 12% | Population Normal (%) [9]: 97% | Population Pyknosed Nuclei (%) [9]: 7% | Population Tubulin-Different-Phenotype (%) [9]: 1% | Total Cell Count [9]: 426 | Population Apoptotic (%) [10]: 93% | Population Fragmented Nuclei (%) [10]: 11% | Population Healthy Nuclei (%) [10]: 67% | Population Membrane Permeable-Phenotype (%) [10]: 7% | Population Mitochondria Different-Phenotype (%) [10]: 3% | Population Mitotic Cells (%) [10]: 6% | Population Pyknosed Nuclei (%) [10]: 20% | Population Tubulin-Different-Phenotype (%) [10]: 3% | Total Cell Count [10]: 158 | Population Apoptotic (%) [11]: 95% | Population Fragmented Nuclei (%) [11]: 21% | Population Healthy Nuclei (%) [11]: 67% | Population Hoechst High Intensity Objects (%) [11]: 3% | Population Membrane Permeable-Phenotype (%) [11]: 8% | Population Mitochondria Different-Phenotype (%) [11]: 4% | Population Mitotic Cells (%) [11]: 4% | Population Normal (%) [11]: 96% | Population Pyknosed Nuclei (%) [11]: 11% | Population Tubulin-Different-Phenotype (%) [11]: 4% | Total Cell Count [11]: 418 | Population Apoptotic (%) [12]: 85% | Population Fragmented Nuclei (%) [12]: 8% | Population Healthy Nuclei (%) [12]: 81% | Population Hoechst High Intensity Objects (%) [12]: 2% | Population Membrane Permeable-Phenotype (%) [12]: 6% | Population Mitochondria Different-Phenotype (%) [12]: 2% | Population Mitotic Cells (%) [12]: 14% | Population Normal (%) [12]: 97% | Population Pyknosed Nuclei (%) [12]: 9% | Population Tubulin-Different-Phenotype (%) [12]: 2% | Total Cell Count [12]: 284
